Measured values: ChEMBL document CHEMBL5303300, “EUbOPEN Chemogenomics Library - Multiplex” (2023)
Where “and” joins values, the source holds several entries; their conditions need not be identical. Identical values can stand only once.

Tested on: Fibroblast
Assay: Multiplex assay against human fibroblast
Format: toxicity, cell-based
Details: number of replicates 2
How it was run: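 On a CQ1 microscope at 37°C and 5% CO2, live cells were imaged after compound addition. They had been stained at seeding with Hoechst33342, BioTracker Green Microtubule Cytoskeleton Dye, MitoTracker Red and Annexin V Alexa Fluor 680. CellPathfinder machine-learning gating assigned cells to Hoechst high-intensity objects or normal cells, normal cells to healthy, pyknosed or fragmented nuclei, and pyknosed cells to mitotic or apoptotic. Tubulin, mitochondrial-mass and membrane-permeability phenotypes are per cents of healthy-nucleus cells.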

[1] = 12 h, 1 µM, compound concentration 1 uM
[2] = 12 h, 10 µM, compound concentration 10 uM
[3] = 24 h, 1 µM, compound concentration 1 uM
[4] = 24 h, 10 µM, compound concentration 10 uM
[5] = 48 h, 1 µM, compound concentration 1 uM
[6] = 48 h, 10 µM, compound concentration 10 uM

## CS(=O)(=O)c1ccc(C(=O)Nc2cc(F)cc(COc3ccc(Br)cc3CN3CC[C@H](O)C3)c2)c(Cl)c1.O=CO
[1]
  Population Apoptotic (%): 47% and 46%
  Population Healthy Nuclei (%): 54% and 67%
  Population Mitotic Cells (%): 52% and 53%
  Population Pyknosed Nuclei (%): 32% and 19%
  Total Cell Count: 177 and 249
[2]
  Population Apoptotic (%): 54% and 58%
  Population Fragmented Nuclei (%): 16% and 19%
  Population Healthy Nuclei (%): 51% and 54%
  Population Mitotic Cells (%): 45% and 41%
  Population Pyknosed Nuclei (%): 31% and 26%
  Total Cell Count: 197 and 232
[3]
  Population Apoptotic (%): 56% and 57%
  Population Fragmented Nuclei (%): 17% and 22%
  Population Healthy Nuclei (%): 55% and 57%
  Population Mitotic Cells (%): 43% and 42%
  Population Pyknosed Nuclei (%): 26% and 20%
  Total Cell Count: 195 and 268
[4]
  Population Fragmented Nuclei (%): 18%
  Population Healthy Nuclei (%): 57% and 54%
  Population Mitotic Cells (%): 9% and 16%
  Population Pyknosed Nuclei (%): 23% and 22%
  Total Cell Count: 187 and 243
[5]
  Population Apoptotic (%): 76%
  Population Fragmented Nuclei (%): 21%
  Population Healthy Nuclei (%): 57% and 61%
  Population Mitotic Cells (%): 21% and 23%
  Population Pyknosed Nuclei (%): 20% and 14%
  Total Cell Count: 201 and 289
[6]
  Population Apoptotic (%): 97%
  Population Fragmented Nuclei (%): 17% and 19%
  Population Healthy Nuclei (%): 54%
  Population Mitotic Cells (%): 2% and 7%
  Population Pyknosed Nuclei (%): 28% and 25%
  Total Cell Count: 144 and 211

## CCCNc1ccc2ncc(-c3ccncc3)n2n1
[1]
  Population Apoptotic (%): 30% and 34%
  Population Fragmented Nuclei (%): 4% and 14%
  Population Healthy Nuclei (%): 65% and 63%
  Population Hoechst High Intensity Objects (%): 0%
  Population Membrane Permeable-Phenotype (%): 14% and 6%
  Population Mitochondria Different-Phenotype (%): 0%
  Population Mitotic Cells (%): 69% and 65%
  Population Normal (%): 100%
  Population Pyknosed Nuclei (%): 29% and 21%
  Population Tubulin-Different-Phenotype (%): 18% and 9%
  Total Cell Count: 144 and 202
[2]
  Population Apoptotic (%): 51% and 53%
  Population Fragmented Nuclei (%): 12% and 10%
  Population Healthy Nuclei (%): 70% and 75%
  Population Hoechst High Intensity Objects (%): 0%
  Population Membrane Permeable-Phenotype (%): 4% and 3%
  Population Mitochondria Different-Phenotype (%): 5% and 1%
  Population Mitotic Cells (%): 48% and 46%
  Population Normal (%): 100%
  Population Pyknosed Nuclei (%): 17% and 13%
  Population Tubulin-Different-Phenotype (%): 27% and 17%
  Total Cell Count: 157 and 204
[3]
  Population Apoptotic (%): 38% and 42%
  Population Fragmented Nuclei (%): 9% and 14%
  Population Healthy Nuclei (%): 61% and 63%
  Population Hoechst High Intensity Objects (%): 0%
  Population Membrane Permeable-Phenotype (%): 9% and 8%
  Population Mitochondria Different-Phenotype (%): 2% and 1%
  Population Mitotic Cells (%): 61% and 57%
  Population Normal (%): 100%
  Population Pyknosed Nuclei (%): 29% and 21%
  Population Tubulin-Different-Phenotype (%): 25% and 13%
  Total Cell Count: 143 and 193
[4]
  Population Apoptotic (%): 75% and 65%
  Population Fragmented Nuclei (%): 18% and 15%
  Population Healthy Nuclei (%): 65% and 68%
  Population Hoechst High Intensity Objects (%): 0%
  Population Membrane Permeable-Phenotype (%): 5% and 3%
  Population Mitochondria Different-Phenotype (%): 8% and 7%
  Population Mitotic Cells (%): 25% and 34%
  Population Normal (%): 99% and 100%
  Population Pyknosed Nuclei (%): 16%
  Population Tubulin-Different-Phenotype (%): 33% and 30%
  Total Cell Count: 151 and 200
[5]
  Population Apoptotic (%): 55% and 59%
  Population Fragmented Nuclei (%): 14% and 20%
  Population Healthy Nuclei (%): 57% and 59%
  Population Hoechst High Intensity Objects (%): 0%
  Population Membrane Permeable-Phenotype (%): 15% and 8%
  Population Mitochondria Different-Phenotype (%): 1% and 0%
  Population Mitotic Cells (%): 44% and 40%
  Population Normal (%): 100% and 99%
  Population Pyknosed Nuclei (%): 28% and 19%
  Total Cell Count: 150 and 228
[6]
  Population Apoptotic (%): 61% and 80%
  Population Fragmented Nuclei (%): 14% and 13%
  Population Healthy Nuclei (%): 60% and 61%
  Population Hoechst High Intensity Objects (%): 0%
  Population Membrane Permeable-Phenotype (%): 11% and 4%
  Population Mitochondria Different-Phenotype (%): 6% and 5%
  Population Mitotic Cells (%): 38% and 20%
  Population Normal (%): 99%
  Population Pyknosed Nuclei (%): 24% and 25%
  Population Tubulin-Different-Phenotype (%): 45% and 33%
  Total Cell Count: 149 and 198
